High-throughput results as filed in PubChem.
Diaph act CS = diaphorase activation or chemical reduction counter-screen; activation factor at 20 µM; 190,000 compounds, 0.005% hits; Diaphorase/resazurin coupled assay, resorufin fluorescence, 16 min; hits give high values; 1 = vehicle wells, 0 = NADH-free wells; AID 1229;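 active = diaphorase activity raised at least twofold by the compound at 20 µM; inactive = activation factor below 2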
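Assay system: Purified diaphorase enzyme from Clostridium kluyveri | Amount: Enzyme 0.07 U/mL final | Dosing: Compound 20 µM once, DMSO 1% | Timing: 16 min reaction at room temperature | Detection: Fluorescence, excitation 544 nm and emission 590 nm | Evaluation: Higher resorufin formation from activation or reduction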
PMI act hi M6P = increases human PMI activity with near-saturating mannose 6-phosphate | 190,000 compounds, 0.34% hits | activation factor at 20 µM | coupled PMI enzyme assay, resazurin fluorescence, 20 min; hits give high values; 1 = untreated enzyme, 0 = substrate-free blank;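 active = activation factor of 2 or more at 20 µM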
Target sequence (P34949 whole entry, looked up): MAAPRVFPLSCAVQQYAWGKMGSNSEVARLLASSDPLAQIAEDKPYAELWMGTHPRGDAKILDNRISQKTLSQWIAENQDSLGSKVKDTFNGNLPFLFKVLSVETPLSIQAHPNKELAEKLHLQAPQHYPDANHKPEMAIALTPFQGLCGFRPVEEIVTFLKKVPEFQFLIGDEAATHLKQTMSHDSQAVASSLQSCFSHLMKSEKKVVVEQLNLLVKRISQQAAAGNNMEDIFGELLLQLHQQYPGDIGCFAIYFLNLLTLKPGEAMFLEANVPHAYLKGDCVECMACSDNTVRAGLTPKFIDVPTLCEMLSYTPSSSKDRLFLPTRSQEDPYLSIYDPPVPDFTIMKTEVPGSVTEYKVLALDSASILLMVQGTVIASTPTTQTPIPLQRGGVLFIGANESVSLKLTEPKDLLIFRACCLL
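Material: human phosphomannose isomerase with PGI, G6PDH, diaphorase coupling enzymes / Reagent: Man-6-P substrate 1.0 mM / Dosing: single compound dose of 20 µM, 1% DMSO final / Incubation: enzyme reaction with compound 20 min at room temperature / Signal: resorufin fluorescence (Ex 544/Em 590 nm) from resazurin via diaphorase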
PMI act = activators of human phosphomannose isomerase; purified human PMI, coupled resazurin fluorescence, 20 min; hits give high values; 1 = vehicle control, 0 substrate-free wells; activation factor at 20 µM; 190,000 compounds, 0.005% hits; AID 1214;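 active = activation factor of 2 or more at 20 µM, relative to plate controls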
WT yeast gro inh = growth inhibition of WT yeast, mitochondrial fusion screen | mitochondrial fusion phenotypic screen, WT strain | inhibition, % at 10 µM | 190,000 compounds, 2.1% hits; in the data active = inhibition above about 58%; tested in S. cerevisiae
Lmaj promast = inhibitors of Leishmania major promastigote growth; inhibition, % at 10 µM; AID 1063; Leishmania major promastigotes, resazurin fluorescence viability; 200,000 compounds, 9% hits; in the data active = inhibition above about 50%;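 also: promastigotes grown with compound for 44 hours at 28 °C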
Hits are given with their value; 0 = inactive; - = not tested or not shown. Compounds with a hit are over-represented: about 10% of the library has one in this group of screens.

SMILES	Diaph act CS	PMI act hi M6P	PMI act	WT yeast gro inh	Lmaj promast
COc1ccc(CNC(=O)COC(=O)c2ccc(Br)cc2)cc1	0	0	0	0	0
Oc1ccc(CN2CCCCC2)c2cccnc12	0	0	0	0	101
COc1cc(/C=N/NC(=S)Nc2cccc(S(=O)(=O)N(C)C)c2)ccc1O	0	0	0	0	66.7
CC1=C(C(=O)Nc2ccccc2)C(c2ccc(C)o2)n2c(s/c(=C/c3ccccc3)c2=O)=N1 (centres undefined)	0	0	0	0	95.4
O=C1NC(=S)S/C1=C/c1ccc(N2CCOCC2)o1	0	0	0	0	0
O=C(Cn1cnc2ccc(Br)cc2c1=O)c1cccs1	0	0	0	0	0
O=C(COC(=O)c1ccccc1Cl)NC(=O)NCc1ccccc1	0	0	0	0	82.7
CCSc1nnc(NC(=O)c2ccccn2)s1	0	0	0	0	97.8
CC(C)N(C(=O)Cn1cc(SCC(=O)NCC2CCCO2)c2ccccc21)C(C)C (centres undefined)	0	0	0	0	0
O=C(CSCc1c(Cl)cccc1Cl)Nc1ccccc1C(=O)N1CCOCC1	0	0	0	0	51.9
Cc1ccc(C)c(S(=O)(=O)N2CCN(Cc3ccc(O)c4ncccc34)CC2)c1	0	0	0	0	100
Cc1ccc(C(=O)OCC(=O)Nc2cc(F)ccc2F)cc1NC(=O)c1ccco1	0	0	0	0	88
CS(=O)(=O)N1CCN(CC(=O)NC2CCCCC2)CC1	0	0	0	0	0
Cc1ccc(C(=O)N2CCN(C(=O)c3ccc(C)cc3)C2)cc1	0	0	0	0	0
O=c1cc(-c2ccccc2Cl)oc2cc(O)cc(O)c12	0	0	0	0	0
Cc1ccc(NC(CC(=O)c2ccccc2)c2ccc(F)cc2)cc1 (centres undefined)	0	0	0	0	0
COc1ccc(C(=O)c2ccc(Cl)c([N+](=O)[O-])c2)cc1	0	0	0	0	79.5
CC(NC(=O)c1ccc(Br)cc1)c1ccc2c(c1)CCCC2 (centres undefined)	0	0	0	63	0
Cc1cc2c(cc1C)NC(c1c(C)n(C)n(-c3ccccc3)c1=O)C1=C(CC(C)(C)CC1=O)N2 (centres undefined)	0	0	0	0	100
c1ccc(CN2C3=NCCN3c3ccccc32)cc1	0	0	0	0	0
Oc1ccc2ccccc2c1C=NC1CCCCC1	0	0	0	0	62.1
Cc1cc2cc(CN(Cc3cccs3)C(=S)NCc3ccco3)c(=O)[nH]c2cc1C	0	0	0	0	88
COc1ccc(/C=N/Nc2ncnc3c2[nH]c2ccccc23)c(OC)c1OC	0	0	0	0	66
Cc1ccc(N(C)C(=O)N2CCN(S(=O)(=O)c3c(C)cc(C)cc3C)CC2)cc1	0	0	0	0	98
CC(c1ccc(F)cc1)n1cc(C(=O)NCCN(C)C)nn1 (centres undefined)	0	0	0	0	0
SMILES	Diaph act CS	PMI act hi M6P	PMI act	WT yeast gro inh	Lmaj promast
CC(=O)NNC(=S)NC(=O)c1ccc(C)cc1	0	0	0	0	0
COc1ccc(NS(=O)(=O)c2cc(C(=O)N3CCN(C(C)=O)CC3)ccc2Cl)cc1	0	0	0	0	0
O=C(NNC1=NC2(CCCC2)Cc2ccccc21)c1ccncc1	0	0	0	0	0
COc1ccc(-c2c(C#N)c(SCC(=O)Nc3ccccc3)nc3c2CCCC3)cc1	-	-	-	-	92.0
CCCOc1ccc(/C=N/NC(=S)Nc2ccccc2[N+](=O)[O-])c(O)c1	0	0	0	0	98.4
COc1ccc(C2CCCN2C(=O)Nc2ccc(Cl)cc2)cc1OC (centres undefined)	0	0	0	0	0
CCOC(=O)C1(CC2CCCCO2)CCN(C(=O)NCc2ccccc2)CC1 (centres undefined)	0	0	0	0	0
COCCCNC(=O)c1cccc(C(=O)NCCCOC)c1	0	0	0	65.6	0
CCC1=NN(C(=O)Cc2ccc(OC)c(OC)c2)C(O)(C(F)(F)F)C1 (centres undefined)	0	0	0	0	0
COc1ccc(NC(=S)N2CCNC(=O)C2CC(=O)Nc2cccc(Cl)c2C)cc1 (centres undefined)	0	0	0	0	52
CCOc1ccc(C2c3c(oc4ccccc4c3=O)C(=O)N2c2ccccn2)cc1OC (centres undefined)	-	-	-	0	-
CC1CCCN(C(=O)c2ccc3c(c2NCCO)C(=O)c2ccccc2C3=O)C1 (centres undefined)	0	0	0	0	91.3
Cc1ccc(C)c(S(=O)(=O)N2CCCOC2CNC(=O)C(=O)NCCC2=CCCCC2)c1 (centres undefined)	0	0	0	0	0
Cc1cccc(C)c1OCCOC(=O)c1n[nH]c2ccccc12	0	0	0	67	0
O=C(CN1C(=O)c2cccc3cccc(c23)C1=O)N1CCCCCC1	0	0	0	0	0
CCCCN(C(=S)Nc1cccc(C)c1C)c1c(N)n(CCC)c(=O)[nH]c1=O	0	0	0	0	0
CCc1nnc(NC(=O)CSc2nc3ccc(OC)cc3[nH]2)s1	0	0	0	0	0
C=CCOC(=O)Nc1snnc1C	0	0	0	0	0
FC(F)Sc1ccc(NC(=S)NCc2ccccc2)cc1	0	0	0	60	0
c1ccc(CC2CCN(C(c3cccs3)c3nnnn3C3CCCC3)CC2)cc1 (centres undefined)	0	0	0	0	64
CCN(CC)CCCN(C(=O)c1cccs1)c1nc(-c2ccc(OC)cc2)cs1	0	0	0	0	101
CCCc1nc(NCc2ccccc2)c(C#N)c2c1CCCC2	0	0	0	0	0
O=C1C(Nc2ccccc2)=C(N2CCCCC2)C(=O)c2ccccc21	0	0	0	0	97.1
COc1ccc(CCn2c(=N)c(C(=O)N3CCN(C)CC3)cc3c(=O)n4ccccc4nc32)cc1	0	0	0	0	88
Cc1ccc(CN2CCN(Cc3ccc4cc(F)ccc4n3)CC2CCO)o1 (centres undefined)	0	0	0	0	80
SMILES	Diaph act CS	PMI act hi M6P	PMI act	WT yeast gro inh	Lmaj promast
COc1ccc(CN2CCN(Cc3cccn3-c3ncccn3)CC2CCO)c(C)c1C (centres undefined)	0	0	0	0	0
COC(=O)c1cc(C(=O)Nc2ccc(S(N)(=O)=O)cc2)cc([N+](=O)[O-])c1	0	0	0	0	60.5
COc1ccc(OC)c(/C=N/NC(=O)CNC(=O)c2ccc(S(=O)(=O)N3CCOCC3)cc2)c1	0	0	0	0	64.9
COc1cccc(/C=N/n2c(N)c(S(=O)(=O)c3cccs3)c3nc4ccccc4nc32)c1OC	0	0	0	0	0
Cn1nc(C(=O)Nc2ccc(S(=O)(=O)N3CCOCC3)cc2)c2ccccc2c1=O	0	0	0	0	0
O=C(COc1ccc([N+](=O)[O-])cc1)N/N=C/c1cc([N+](=O)[O-])ccc1N1CCOCC1	0	0	0	0	0
Cc1cccc(N2CCN(CCNC(=O)c3cc4c(s3)CS(=O)(=O)C4)CC2)c1C	0	0	0	0	99
CCCN(CC1CC1)C(=O)CSc1nnc(-c2cc(-c3cccs3)nc3ccccc23)o1	0	0	0	0	0
COc1ccc(C(=O)NCc2nnc(SCC(=O)Nc3nc4ccccc4s3)o2)cc1	0	0	0	0	0
N#CC(c1ccc(F)cc1)c1ccc(C(=O)c2ccc(F)cc2)cc1 (centres undefined)	0	0	0	0	0
